Bioassay records: PubChem BioAssay, Broad Institute
An excerpt weighted towards active compounds, which were near 1.1% of everything screened.
CAL PDZ FP-1: untagged CAL PDZ binding inhibitors, primary screen, biochemical, fluorescence polarization, HTS | purified CAL PDZ, TMR-peptide fluorescence polarization, 1 h | AID 602252, 2012 | hit rate 0.92% among 300,000 | inhibition, % at 24.9 µM | Golgi-associated PDZ and coiled-coil motif-containing protein (Homo sapiens), Q9HD26;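 active = mean inhibition of at least 30% with at least half of replicates also reaching 30%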;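 note: 0% = DMSO neutral control and 100% = excess unlabeled competitor peptide PRC23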
miR-122 sensor: miR-122 Renilla sensor signal increase in Huh7, primary screen, miR-122 inhibitor project, cell-based, single point, plate reader | Huh7 miR-122 Renilla luciferase sensor, 48 h; neutral wells = 0, positive control = 100 | AID 602342, 2012 | activation (reporter increase), % at 12.5 µM | hit rate 0.3% among 340,000;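 active = mean replicate activation score at least 90 and every replicate individually at or above 90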;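 note: higher luciferase means less miR-122 activity so hits act as miR-122 inhibitors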
CAL PDZ FP-2: CAL PDZ peptide-binding inhibitors, primary screen, biochemical, fluorescence polarization, Cer-tagged CAL PDZ, HTS | purified CAL PDZ, TMR-peptide fluorescence polarization, 1 h | inhibition, % at 20 µM | Golgi-associated PDZ and coiled-coil motif-containing protein (Homo sapiens), Q9HD26 | hit rate 0.02% among 330,000 | AID 504414, 2011;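 active = highest replicate inhibition of at least 40%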;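 note: plate controls were DMSO neutral control wells for no effect and unlabeled competitor peptide control wells for full effect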
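Test system: purified CerCALP PDZ construct; Compound dosing: one concentration, 20 µM compound; Also added: TMR-labelled reporter peptide T*-PRC34 bound in PDZ groove; Read-out: inhibition from polarization loss; Controls: unlabelled peptide and DMSO controls; Signal: FP readout, S and P plane fluorescence; Incubation: 1 h at RT.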
Cneo AK release: Cryptococcus neoformans cell lysis inducers, primary screen, AK release luminescence, single concentration; hit rate 0.2% among 360,000; C. neoformans lysis, adenylate kinase release luminescence, 4 h; normalised: neutral wells 0, clomiphene wells 100; lysis activity, % at 15 µM;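 active = mean lysis activity across replicates of at least 80%, whatever share of replicates individually reach that level; inactive = mean lysis activity below 80%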
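Assay system: C. neoformans cells. Amount: yeast cell density of 5 × 10^6 cells/mL. Technique: AK luminescence. Buffer or medium: YPD. Times: static 4 h at 37 °C with compound, 1 h detection. Dosing: single-point compound dose. Read-out: lysis from increased AK signal.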
PglD inh: C. jejuni PglD acetyltransferase inhibitors, primary screen, biochemical, DTNB colorimetric, single point; UDP-N-acetylbacillosamine N-acetyltransferase PglD (Campylobacter jejuni); purified PglD enzyme, DTNB colorimetric CoA detection; inhibition, % at 12.5 µM; hit rate 0.098% among 360,000; AID 602405, 2012; in the data active = inhibition above about 16%, passing the limit was not always enough
Active calls of the source: *; . = no result shown; [ ] = dose if it differs, or a comment.

SMILES | CAL PDZ FP-1 | miR-122 sensor | CAL PDZ FP-2 | Cneo AK release | PglD inh
CC(=O)NC(C)Cc1cn(Cc2ccccc2)c2ccccc12 (stereo unspecified) | -2 | -3 | 0 | 7 | -1
Cc1ccccc1NC(=S)N(CCN(C)C)C(C)c1ccccn1 (stereo unspecified) | . | 2 | -1 | -2 | -2
C[C@@H]1CN([C@@H](C)CO)C(=O)c2cccc(NS(=O)(=O)c3cn(C)cn3)c2O[C@H]1CN(C)Cc1ccc(-c2ccccc2)cc1 | . | 3[16.7 µM] | . | 52 | -2
Cc1ccc(S(=O)(=O)NCCNc2ccc(Br)c(C)c2)cc1 | 39* | . | 0 | 2 | -4
O=C(Nc1cccc2c1CCCC2)c1cc(C2CCCCN2C(=O)CCCc2ccccc2)on1 (stereo unspecified) | . | -7 | . | 1 | .
CCOC(=O)C1CCCN(C(c2ccccn2)c2c(C)[nH]c3ccccc23)C1 (stereo unspecified) | 119* | . | -2 | . | .
CO[C@H]1CN(C)C(=O)c2cc(NC(=O)CC(F)(F)F)ccc2OC[C@H](C)N(CCC(F)(F)F)C[C@@H]1C | . | -11[16.7 µM] | . | 1 | 2
Cc1ccc(S(=O)(=O)N(CC(=O)N2CCC(C)CC2)c2cccc(C)c2)cc1 | -1 | 144* | -4 | 0 | 3
O=C(Nc1ccccc1F)N[C@@H]1CC[C@@H](CCNC(=O)C2CCC2)O[C@H]1CO | . | . | . | -3 | 0
COc1ccc(NC(=O)c2cccc(N3C(=O)C4C5C=CC(C5)C4C3=O)c2)c(OC)c1 (stereo unspecified) | -5 | -8 | 0 | -1 | -1
O=C(CSc1nc2cccnc2n1Cc1ccccc1)NCc1ccco1 | 65* | 9 | . | -1 | 2
O=C(C1CCC1)N1CCc2cc(S(=O)(=O)NCc3ccco3)ccc21 | . | 177* | -1 | -1 | -5
c1cc(-c2nnc(-c3ccncc3)o2)ccn1 | 49* | . | . | . | .
COc1ccc(C2(C)NC(=O)N(CC(=O)Nc3ccc(-c4nc5ccc(C)cc5s4)cc3)C2=O)cc1 (stereo unspecified) | 9 | 1 | -2 | -3 | 2
CC(C)(C)C(=O)Nc1cc(S(=O)(=O)Nc2ccc(Cl)cc2)ccc1O | -3 | 167* | 0 | . | .
CN1CCN(C(=O)/C(=C/c2cn(S(=O)(=O)N(C)C)c3ccccc23)NC(=O)c2ccccc2F)CC1 | 54* | -8 | -2 | -3 | -3
CC12C(=O)N(c3ccc(OC(=O)c4ccco4)cc3)C(=O)C1C1c3ccccc3C2c2ccccc21 (stereo unspecified) | 1 | . | 0 | . | .
COc1ccc(Cl)cc1CNCCCSc1ncccn1 | -1 | -7 | 0 | 0 | 2
COCC#Cc1ccc2c(c1)O[C@H](CN(C)Cc1ccc3c(c1)OCO3)[C@@H](C)CN([C@@H](C)CO)S2(=O)=O | . | 109*[16.7 µM] | . | 2 | -1
O=[N+]([O-])c1ccc(Oc2cccnc2)c([N+](=O)[O-])c1 | 37* | 0 | -1 | . | .
COCC1CCCN(C(=O)c2ccc3oc(CCCc4ccccc4)nc3c2)C1 (stereo unspecified) | -8 | -6 | -2 | -11 | 0
COc1ccc(OC)c(S(=O)(=O)Nc2c(C)n(C)n(-c3ccccc3)c2=O)c1 | 74* | -9 | 17 | -1 | -1
C[C@H]1CN([C@@H](C)CO)C(=O)Cc2cc(NS(=O)(=O)c3ccc(Cl)cc3)ccc2O[C@@H]1CN(C)Cc1ccc(-c2ccccc2)cc1 | . | -3[16.7 µM] | . | . | .
O=C(NCc1cccc(F)c1)C1CCC(=O)N(C2CCCC2)C1 (stereo unspecified) | 84* | -6 | 0 | -1 | 2
CCNS(=O)(=O)c1ccc2c3c(cccc13)C(=O)N2 | -1 | 148* | -1 | 1 | -2
SMILES | CAL PDZ FP-1 | miR-122 sensor | CAL PDZ FP-2 | Cneo AK release | PglD inh
CC(C)NC(=O)N(C)C[C@H]1OCCCC[C@H](C)Oc2ccc(NC(=O)c3ccccc3)cc2C(=O)N([C@@H](C)CO)C[C@@H]1C | . | -8[16.7 µM] | . | 95* | 4
CCN1C(=O)c2cccc3c(S(=O)(=O)Nc4ccccc4)ccc1c23 | -3 | 151* | . | 1 | 1
C[C@H](NC(=O)C[C@H]1C=C[C@H](NC(=O)C2CCOCC2)[C@@H](CO)O1)c1ccccc1 | . | . | . | 1 | -1
O=C(Nc1ccccc1)C1CC2CCC1C2 (stereo unspecified) | . | -6 | 0 | 2 | 2
COc1ccc(CC(=O)Nc2c(C(=O)N3CCN(c4ncccn4)CC3)oc3ccccc23)cc1 | 43* | 80 | -2 | 3 | 1
C[C@@H]1CN([C@@H](C)CO)C(=O)Cc2cc(NS(=O)(=O)c3ccccc3)ccc2O[C@@H]1CN(C)S(=O)(=O)c1ccc(Cl)cc1 | . | 12[16.7 µM] | . | 0 | 0
Cc1cc(C)c(C)c(S(=O)(=O)Nc2ccc(C(=O)N3CCCC3)cc2)c1C | -4 | 135* | 0 | 3 | 1
O=C(N[C@@H]1CC[C@@H](CCn2cc(-c3ccccc3)nn2)O[C@H]1CO)c1cnccn1 | . | . | . | 96* | -3
COc1ccc(S(=O)(=O)N2C[C@H](O)COC[C@@H]3O[C@H](CC(=O)NCCCN4CCOCC4)CC[C@H]32)cc1 | . | 10[16.7 µM] | . | -2 | 2
COc1ccc(S(=O)(=O)N(C)C[C@H]2Oc3ccc(N(C)C)cc3C(=O)N([C@H](C)CO)C[C@@H]2C)cc1 | . | 112*[16.7 µM] | . | -2 | 1
Cc1noc(C)c1NC(=O)N[C@H]1C=C[C@H](CC(=O)NCCCN(C)C)O[C@H]1CO | . | . | . | -1 | -3
Cc1cc(NC(=O)CSc2nnc3ccccn23)no1 | 78* | . | -1 | . | .
CSc1ccccc1C(=O)Nc1ccc2c(c1)CCC2 | 68* | 5 | -3 | -2 | -17
Cc1ccc(C)c(N(C(=O)c2csnn2)C(C(=O)NC2CCCCC2)c2ccncc2)c1 (stereo unspecified) | -1 | . | -4 | 2 | -5
O=C(CNC(=O)c1ccc(Cl)cc1Cl)OCCOc1ccccc1F | -4 | . | 0 | -1 | -3
COC(=O)Cc1nnc(Nc2cccc(C)c2)c2ccccc12 | 30* | -5 | -1 | 0 | -2
Cc1c(-c2nc(-c3ccncc3)no2)cccc1[N+](=O)[O-] | 69* | . | -1 | . | .
CN(c1ccccc1)S(=O)(=O)c1cccc(C(=O)N2CCCCCC2)c1 | 39* | 35 | -1 | 2 | -3
